From ChEMBL document CHEMBL3112579, “Inhibition of 5-oxo-6,8,11,14-eicosatetraenoic acid-induced activation of neutrophils and eosinophils by novel indole OXE receptor antagonists” (J Med Chem, 2014) come the findings set out here.

In data set [1] the target is T1, Oxoeicosanoid receptor 1 (Homo sapiens, UniProt Q8TDS5). Put plainly: Antagonist activity at OXE receptor (unknown origin) expressed in indo-1 loaded neutrophils assessed as inhibition of 5-oxo-ETE-induced calcium mobilization incubated for 2 mins prior to 5-oxo-ETE induction by spectrofluorometric analysis. In kind it is functional.
Data set [2] concerns the target T1, Oxoeicosanoid receptor 1. Put plainly: Antagonist activity at OXE receptor in human neutrophils assessed as inhibition of 5-oxo-ETE-induced calcium mobilization by spectrofluorometric analysis. In kind it is functional. A digest of the protocol:
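Indo-1 AM-loaded human neutrophils (dextran, Ficoll, hypotonic lysis) in PBS with Ca++ 1.8 mM and Mg++ 1 mM, stirred at 37 °C, ex 331/em 410 nm. Vehicle (DMSO) or antagonist at varied concentrations, then 5-oxo-ETE (final 10 nM) 2 min later, then digitonin (0.1%) 1 min later for maximal signal. IC50s are means ± SE of per-experiment IC50 values.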

Data set [3] relates to Liver. Put plainly: Drug metabolism in Sprague-Dawley rat liver homogenates assessed as retention time of unmetabolized compound at 20 uM by reversed-phase HPLC analysis. In kind it is ADME, tissue-based. The conditions noted are these: tissue homogenate. The gist of the method:
(§1)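 Male Sprague-Dawley rat liver homogenized in 0.25 M sucrose and spun at 600 × g for 10 min. Supernatant (0.8 ml) combined with phosphate buffer pH 7.4 (final 50 mM) and NADPH (final 1 mM). Compound (20 μM) incubated 60 min at 37 °C, stopped with ice-cold MeOH. Products analysed by reversed-phase HPLC with UV detection.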

Data set [4] deals with Rattus norvegicus. Put plainly: Drug metabolism in […] in presence of NADPH. In kind it is ADME.
Data set [5] can be described thus: Drug metabolism in Sprague-Dawley rat liver homogenates at 20 uM after 60 mins by reversed-phase HPLC analysis in presence of NADPH. In kind it is ADME, tissue-based. Particulars: read-out: Drug metabolism. The gist of the method:
as §1

The test system of data set [6] is Liver. Put plainly: Drug metabolism in Sprague-Dawley rat liver homogenates assessed as metabolite retention time at 20 uM by reversed-phase HPLC analysis. The conditions noted are these: tissue homogenate. In kind it is ADME, tissue-based. The gist of the method: as §1
Data set [7] deals with Liver. Put plainly: Drug metabolism in Sprague-Dawley rat liver homogenates in presence of ATP, CoA, L-carnitine, NAD+. In kind it is ADME, tissue-based. Particulars: tissue homogenate.
Data set [8] deals with T1, Oxoeicosanoid receptor 1. Put plainly: Antagonist activity at OXE receptor (unknown origin) expressed in anti-CD49d-labeled neutrophils assessed as inhibition of 5-oxo-ETE-induced F-actin polymerization preincubated for 5 mins followed by 5-oxo-ETE induction measured after 20 secs by flow cytometric analysis. A digest of the protocol: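 Unfractionated human leukocytes (dextran sedimentation, hypotonic lysis) stained 30 min on ice with APC-anti-CD49d, 5.5×10^6 cells/ml in PBS with Ca++/Mg++. Preincubated 5 min at 37 °C with vehicle or inhibitor, then 5-oxo-ETE (final 10 nM) for 20 s. Fixed in formaldehyde (final 8.5%), permeabilized with lysophosphatidylcholine, NBD-phalloidin (final 0.3 μM) overnight at 4 °C, flow cytometry. Eosinophils gated as high side scatter/high CD49d, neutrophils as high side scatter/low CD49d.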
(In general: A flow cytometer gives signals particle by particle.)

For data set [9], the species on record is Homo sapiens. Put plainly: Antagonist activity at interleukin-8 receptor (unknown origin) expressed in indo-1 loaded neutrophils assessed as inhibition of IL-8-induced calcium mobilization by spectrofluorometric analysis. A digest of the protocol: (§2)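 Human blood neutrophils (dextran sedimentation, Ficoll, hypotonic lysis) loaded with indo-1 AM. Ca++ 1.8 mM and Mg++ 1 mM added to the cuvette. Read at 37 °C with stirring, ex 331/em 410 nm. Vehicle or antagonist (10 μM) added, 5-oxo-ETE (10 nM) 2 min later, second agonist (LTB4, PAF, fMLP or IL-8) after a further 2 min, digitonin (0.1%) 1 min later for maximal fluorescence. Two independent experiments.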
(In general: Calcium assays in cells follow changes in intracellular calcium, usually with a dye or a luminescent sensor.)

The target of data set [10] is T2, fMet-Leu-Phe receptor (Homo sapiens) (UniProt P21462).
T2 sequence (whole entry): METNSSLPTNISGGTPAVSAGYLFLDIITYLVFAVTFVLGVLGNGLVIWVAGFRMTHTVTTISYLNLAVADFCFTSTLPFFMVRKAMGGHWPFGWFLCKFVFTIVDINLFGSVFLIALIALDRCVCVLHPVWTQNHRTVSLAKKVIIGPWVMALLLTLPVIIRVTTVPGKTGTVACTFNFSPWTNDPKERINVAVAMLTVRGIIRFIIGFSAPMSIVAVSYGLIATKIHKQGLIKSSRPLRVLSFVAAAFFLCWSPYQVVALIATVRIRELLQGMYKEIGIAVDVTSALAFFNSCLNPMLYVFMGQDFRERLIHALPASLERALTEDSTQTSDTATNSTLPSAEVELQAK
Put plainly: Antagonist activity at FPR1 receptor (unknown origin) expressed in indo-1 loaded neutrophils assessed as inhibition of fMLP-induced calcium mobilization at 10 uM by spectrofluorometric analysis. In kind it is functional. The gist of the method: as §2

The target of data set [11] is Platelet-activating factor receptor (Homo sapiens) (UniProt P25105). Put plainly: Antagonist activity at PAF receptor (unknown origin) expressed in indo-1 loaded neutrophils assessed as inhibition of PAF-induced calcium mobilization at 10 uM by spectrofluorometric analysis. In kind it is functional. A digest of the protocol:
as §2

Data set [12] concerns the target Leukotriene B4 receptor 1 (Homo sapiens) (UniProt Q15722). Put plainly: Antagonist activity at LTB4 receptor (unknown origin) expressed in indo-1 loaded neutrophils assessed as inhibition of LTB4-induced calcium mobilization at 10 uM by spectrofluorometric analysis. In kind it is functional. A digest of the protocol:
as §2

For data set [13], the target named is T1, Oxoeicosanoid receptor 1. Put plainly: Potency index, ratio of compound activity to Gue1654 activity for antagonism of OXE receptor (unknown origin) expressed in anti-CD49d-labeled neutrophils assessed as inhibition of 5-oxo-ETE-induced F-actin polymerization.
Data set [14] addresses T1, Oxoeicosanoid receptor 1. Put plainly: Potency index, ratio of compound activity to Gue1654 activity for antagonism of OXE receptor (unknown origin) expressed in anti-CD49d-labeled eosinophils assessed as inhibition of 5-oxo-ETE-induced F-actin polymerization.
For data set [15], the target named is T1, Oxoeicosanoid receptor 1. Put plainly: Antagonist activity at OXE receptor (unknown origin) expressed in anti-CD49d-labeled eosinophils assessed as inhibition of 5-oxo-ETE-induced F-actin polymerization preincubated for 5 mins followed by 5-oxo-ETE induction measured after 20 secs by flow cytometric analysis. The gist of the method: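 Unfractionated human leukocytes (dextran sedimentation, hypotonic lysis) stained 30 min on ice with APC-anti-CD49d, 5.5×10^6 cells/ml in PBS with Ca++/Mg++. Preincubated 5 min at 37 °C with vehicle or inhibitor, then 5-oxo-ETE (final 10 nM) for 20 s. Eosinophils gated as high side scatter/high CD49d, neutrophils as high side scatter/low CD49d.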

Active and inactive are the calls of the source. No cut-off for these calls is given here.

T1 sequence (Q8TDS5 whole entry): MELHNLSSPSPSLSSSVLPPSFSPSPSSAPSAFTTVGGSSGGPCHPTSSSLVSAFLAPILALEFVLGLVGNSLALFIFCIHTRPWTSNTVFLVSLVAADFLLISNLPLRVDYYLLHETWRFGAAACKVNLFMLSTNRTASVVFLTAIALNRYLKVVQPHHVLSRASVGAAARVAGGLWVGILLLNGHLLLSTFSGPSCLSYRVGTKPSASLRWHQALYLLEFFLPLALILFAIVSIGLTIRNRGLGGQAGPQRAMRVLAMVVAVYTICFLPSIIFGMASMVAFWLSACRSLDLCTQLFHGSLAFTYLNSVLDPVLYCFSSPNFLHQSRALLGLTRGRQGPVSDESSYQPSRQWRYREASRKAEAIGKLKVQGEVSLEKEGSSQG
Leukotriene B4 receptor 1 (Homo sapiens), sequence (Q15722 whole entry): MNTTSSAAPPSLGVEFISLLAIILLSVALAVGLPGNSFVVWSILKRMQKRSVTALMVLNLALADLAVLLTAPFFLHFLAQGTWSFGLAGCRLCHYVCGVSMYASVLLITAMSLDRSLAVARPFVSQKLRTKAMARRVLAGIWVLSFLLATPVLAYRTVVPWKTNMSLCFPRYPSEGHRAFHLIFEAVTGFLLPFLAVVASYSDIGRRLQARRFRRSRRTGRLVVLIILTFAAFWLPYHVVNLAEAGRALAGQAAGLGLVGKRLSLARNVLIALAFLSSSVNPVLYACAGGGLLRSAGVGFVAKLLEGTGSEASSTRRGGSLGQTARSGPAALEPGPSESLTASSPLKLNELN
Platelet-activating factor receptor (Homo sapiens), sequence (P25105 whole entry): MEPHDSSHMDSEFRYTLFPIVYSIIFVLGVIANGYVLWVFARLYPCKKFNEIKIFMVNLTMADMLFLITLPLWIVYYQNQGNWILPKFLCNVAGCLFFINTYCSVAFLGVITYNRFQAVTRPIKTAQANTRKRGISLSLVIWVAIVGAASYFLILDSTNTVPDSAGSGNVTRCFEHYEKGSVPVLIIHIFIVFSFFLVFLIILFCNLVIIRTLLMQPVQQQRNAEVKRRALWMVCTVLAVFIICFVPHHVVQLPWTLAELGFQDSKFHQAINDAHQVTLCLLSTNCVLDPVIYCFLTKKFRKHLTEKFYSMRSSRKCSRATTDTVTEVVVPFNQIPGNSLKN

What is called IC50 is the point on the concentration scale where inhibition reaches its midpoint. In the case of `CCCCCCc1nc2ccccc2cc1C(=O)CCCC(=O)O`, the IC50 in data set [1] was over 30000 nM.

In the case of `CCCCCCc1cc2ccccc2n1C(=O)CCC(=O)O`, the IC50 in data set [1] is over 30000 nM.

A word on the inhibition: it is the percentage by which the read-out fell short of the control. Consider `CCCCCCc1cn(C(=O)CCCC(=O)O)c2ccccc12`, for which, in [1], the inhibition result was “Active”.

In the case of `CCCC/C=C/c1cc2ccccc2n1C(=O)CCCC(=O)O`, the IC50 in [1] came to 4030 nM.

For the compound `CCCCCCc1cc2ccccc2n1C(=O)CC(C)(C)CC(=O)O`, the IC50 in [1] was determined as 11000 nM.

Consider `CCCCCc1cc2ccccc2n1C(=O)CCCC(=O)O`, for which the IC50 in data set [1] is 2150 nM.

Consider `CCCCCCc1cc2ccc(Br)cc2n1C(=O)CC(C)CC(=O)O` (centres undefined), for which the IC50 in data set [1] stood at 30 nM.

Regarding `O=C(O)CCCC(=O)n1ccc2ccccc21`, the IC50 in data set [1] is over 30000 nM.

For the compound `CCCCCCCCCCCc1cc2ccccc2n1C(=O)CCCC(=O)O`, the IC50 in data set [1] is 700 nM.

As to `CCCCCCc1cc2ccccc2n1C(=O)CCCC(=O)O`, the IC50 in data set [1] amounted to 1130 nM.

For the compound `CCCCCCc1cc2cc(Br)ccc2n1C(=O)CC(C)CC(=O)O` (centres undefined), in data set [1], the IC50 is 638 nM.

Consider `CCCCCCc1c(C(=O)CC(C)CC(=O)O)c2ccccc2n1C` (centres undefined), for which the IC50 in data set [1] came to 314 nM.

In the case of `CCCCCCc1c(C(=O)CCCC(=O)O)c2cc(Cl)ccc2n1C`, in data set [1], the IC50 was determined as 566 nM.

For `CCCCCCc1cc2cc(Cl)ccc2n1C(=O)CC(C)CC(=O)O` (centres undefined), in [1], the IC50 came out at 141 nM.

As to `CCCCC/C=C\C[C@H](O)/C=C/C=C/C=C/C(=O)CCCC(=O)O`, the IC50 in data set [2] was found to be 2500 nM.

In the case of `CCCCCCc1cccc2ccn(C(=O)CCCC(=O)O)c12`, the inhibition result in data set [1] was “Active”.

In the case of `CCCCCCc1ccc2c(ccn2C(=O)CCCC(=O)O)c1`, in data set [1], the inhibition result was “Active”.

On to `CCCCCCc1c(C)c2ccccc2n1C(=O)CC(C)CC(=O)O` (centres undefined), for which the concentration for half-maximal inhibition (IC50) in data set [1] amounted to 136 nM.

For the compound `CCCCCCn1cc(C(=O)CCCC(=O)O)c2ccccc21`, the inhibition result in [1] was “Active”.

Consider `CCCCc1cc2ccccc2n1C(=O)CCCC(=O)O`, for which the IC50 in [1] is 13700 nM.

Regarding `CCCCC/C=C\C[C@H](O)/C=C/C=C\C=C\C(=O)CCCC(=O)O`, in [2], the 50% inhibitory concentration (IC50) was 500 nM.

Turning to `CCCCCCc1cc2ccccc2n1C(=O)CC1(CC(=O)O)CC1`, the IC50 in data set [1] is 1630 nM.

Regarding `CCCCCCc1cc2ccc(Cl)cc2n1C(=O)CC(C)CC(=O)O` (racemic), the Retention_time in data set [3] amounted to 30.2 min; in data set [6], 18.2 min. For the same compound, the figures for the Drug metabolism result in data set [4] and in data set [7] were “Active” and “Not Active”, respectively. The metabolised at 1 h, 20 µM in data set [5] was 12%. Further, in data set [8], the inhibition result was “Active”. The inhibition entry in [9], in [10], in data set [11] and in data set [12] was “inactive” in each case.

`CCCCCCc1c(C(=O)CC(C)CC(=O)O)c2cc(Br)ccc2n1C` (centres undefined): the IC50 in data set [1] is 26 nM.

As to `CCCCCCCc1cc2ccccc2n1C(=O)CCCC(=O)O`, in data set [1], the IC50 worked out at 750 nM.

On to `CCCCCCc1[nH]c2ccccc2c1C(=O)CCCC(=O)O`, for which, in [1], the IC50 amounted to 9750 nM and the inhibition came out at 50%.

Take `CCCCCCc1c(C(=O)CC(C)CC(=O)O)c2ccc(Cl)cc2n1C` (centres undefined): the IC50 in data set [1] was determined as 81 nM.

Turning to `CCCCCCc1c(C(=O)CCCC(=O)O)c2ccccc2n1C`, the IC50 in data set [1] came out at 6060 nM.

As for `CCCCCCc1ccc2ccn(C(=O)CCCC(=O)O)c2c1`, the inhibition result in data set [1] is “Active”.

Regarding `CCCCCCCCc1cc2ccccc2n1C(=O)CCCC(=O)O`, the IC50 in data set [1] was 570 nM.

Consider `CCCCCCc1c(C(=O)CC(C)CC(=O)O)c2cc(Cl)ccc2n1C` (racemic), for which the Drug metabolism entry in [4] is on record as “Active”; in [7], “Not Active”. Moreover, in data set [5], the metabolised at 1 h, 20 µM came to 2%. Further, the Retention_time in data set [6] was 14.1 min. The Ratio in [13] and in data set [14] was 10 throughout. The inhibition result in [8] is “Active”. The 50% inhibitory concentration (IC50) in data set [15] came to 33 nM. For the same compound, the inhibition entry in data set [9], in data set [10], in data set [11] and in [12] was “inactive” in each case.

Take `CCCCCCCCC/C=C\c1cc2ccccc2n1C(=O)CCCC(=O)O`: the IC50 in data set [1] is 550 nM.

Consider `CCCCCCc1cc2ccc(OC)cc2n1C(=O)CC(C)CC(=O)O` (centres undefined), for which the IC50 in [1] was 323 nM.
